The values that follow come from ChEMBL document CHEMBL3351652, “First photoswitchable neurotransmitter transporter inhibitor: light-induced control of γ-aminobutyric acid transporter 1 (GAT1) activity in mouse brain” (J Med Chem, 2014).

Calls of active or inactive are those of the source. The rule behind the calls is not given here. Where only a bound is given, the exact number is not on record here.

Data set [1] deals with T1, Sodium- and chloride-dependent GABA transporter 1 (Mus musculus, UniProt P31648). The experiment in a line: Inhibition of mouse GAT1 stably expressed in HEK293 assessed as inhibition of [3H]GABA uptake after 25 mins by liquid scintillation counting. The data set is classed as cell-based. The gist of the method:
(§1)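 HEK cells stably expressing the individual murine GABA transporter subtype; standardized [3H]GABA uptake assay adapted for photoswitchable ligands, run with the pure (E)-isomers; inhibition expressed as pIC50 ± SEM.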

Data set [2] deals with T1, Sodium- and chloride-dependent GABA transporter 1. The experiment in a line: Inhibition of mouse GAT1 stably expressed in HEK293 assessed as inhibition of [3H]GABA uptake treated with compound irradiated at 350 nm for 30 mins measured after 25 mins by liquid scintillation counting. The data set is classed as cell-based.
In a further data set the target is T2, GABA transporter 2 (Mus musculus, UniProt P31651).
T2 sequence (P31651 whole entry): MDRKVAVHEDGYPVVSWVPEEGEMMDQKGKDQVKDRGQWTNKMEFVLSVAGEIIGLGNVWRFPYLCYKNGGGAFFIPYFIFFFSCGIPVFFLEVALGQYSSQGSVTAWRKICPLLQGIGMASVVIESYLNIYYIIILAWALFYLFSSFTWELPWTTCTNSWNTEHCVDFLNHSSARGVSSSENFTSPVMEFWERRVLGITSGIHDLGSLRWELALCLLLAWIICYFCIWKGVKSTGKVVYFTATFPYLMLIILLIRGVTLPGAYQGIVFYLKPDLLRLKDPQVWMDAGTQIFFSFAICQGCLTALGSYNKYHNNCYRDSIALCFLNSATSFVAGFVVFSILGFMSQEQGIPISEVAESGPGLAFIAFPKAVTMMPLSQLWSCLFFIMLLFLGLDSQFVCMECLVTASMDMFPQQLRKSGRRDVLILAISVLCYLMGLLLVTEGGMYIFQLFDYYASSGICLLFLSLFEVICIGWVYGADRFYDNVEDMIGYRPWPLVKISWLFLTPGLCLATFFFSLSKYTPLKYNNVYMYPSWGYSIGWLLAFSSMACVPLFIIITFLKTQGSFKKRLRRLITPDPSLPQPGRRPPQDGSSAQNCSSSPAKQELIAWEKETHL
Put plainly: Inhibition of mouse GAT2 stably expressed in HEK293 assessed as inhibition of [3H]GABA uptake after 25 mins by liquid scintillation counting. The format is cell-based. The gist of the method: as §1

The next data set has as its target T3, GABA transporter 3 (Mus musculus, UniProt P31649).
T3 sequence (P31649 whole entry): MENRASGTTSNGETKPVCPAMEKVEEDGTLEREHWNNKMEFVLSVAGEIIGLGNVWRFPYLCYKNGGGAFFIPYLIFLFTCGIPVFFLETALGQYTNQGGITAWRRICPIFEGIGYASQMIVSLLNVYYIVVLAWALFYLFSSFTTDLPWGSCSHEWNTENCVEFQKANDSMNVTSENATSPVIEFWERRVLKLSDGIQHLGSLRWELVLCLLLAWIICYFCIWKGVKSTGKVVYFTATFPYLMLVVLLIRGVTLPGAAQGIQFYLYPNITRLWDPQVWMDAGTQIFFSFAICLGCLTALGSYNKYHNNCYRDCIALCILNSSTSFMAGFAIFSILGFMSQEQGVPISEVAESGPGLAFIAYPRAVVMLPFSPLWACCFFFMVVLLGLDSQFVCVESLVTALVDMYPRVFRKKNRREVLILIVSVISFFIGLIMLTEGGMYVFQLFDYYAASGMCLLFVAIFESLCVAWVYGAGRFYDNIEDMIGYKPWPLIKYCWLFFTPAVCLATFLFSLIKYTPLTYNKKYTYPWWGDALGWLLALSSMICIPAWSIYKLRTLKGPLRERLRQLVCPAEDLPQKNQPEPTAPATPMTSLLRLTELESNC
Put plainly: Inhibition of mouse GAT3 stably expressed in HEK293 assessed as inhibition of [3H]GABA uptake after 25 mins by liquid scintillation counting. The format is cell-based. The gist of the method:
as §1

The target of the next data set is T4, GABA transporter 4 (Mus musculus, UniProt P31650).
T4 sequence (P31650 whole entry): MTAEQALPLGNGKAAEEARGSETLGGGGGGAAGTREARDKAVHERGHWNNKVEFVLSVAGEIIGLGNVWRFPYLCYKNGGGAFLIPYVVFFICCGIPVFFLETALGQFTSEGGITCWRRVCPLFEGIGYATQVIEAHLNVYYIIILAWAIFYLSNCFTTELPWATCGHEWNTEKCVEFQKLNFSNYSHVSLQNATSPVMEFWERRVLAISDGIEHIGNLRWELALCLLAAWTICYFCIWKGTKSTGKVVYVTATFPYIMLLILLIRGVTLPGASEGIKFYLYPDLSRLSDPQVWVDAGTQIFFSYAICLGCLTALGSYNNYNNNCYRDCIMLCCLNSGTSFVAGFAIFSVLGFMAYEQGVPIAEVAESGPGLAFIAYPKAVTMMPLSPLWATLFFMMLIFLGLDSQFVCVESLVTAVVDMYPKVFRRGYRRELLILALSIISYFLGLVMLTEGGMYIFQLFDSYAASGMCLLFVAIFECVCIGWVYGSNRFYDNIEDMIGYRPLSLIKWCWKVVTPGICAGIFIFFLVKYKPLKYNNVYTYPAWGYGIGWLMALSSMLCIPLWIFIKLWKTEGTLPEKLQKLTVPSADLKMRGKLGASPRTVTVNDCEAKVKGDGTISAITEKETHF
Put plainly: Inhibition of mouse GAT4 stably expressed in HEK293 assessed as inhibition of [3H]GABA uptake after 25 mins by liquid scintillation counting. The format is cell-based. The essentials: as §1

The nature of data set [3]: Half life of thermal relaxation of the compound in D2O in dark at 10 mM by 1H NMR analysis. The format is physicochemical. To be noted: 10000 µM. The essentials: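 Thermal relaxation of the photoisomer back to the (E)-form followed in the dark by 1H NMR in D2O, 10 mM, at 37 °C.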
The nature of data set [4]: Half life of thermal relaxation of the compound in DMSO-d6/phosphate-buffer at pH 7.4 in dark at 50 uM by UV/vis-spectroscopy. The data set is classed as physicochemical. The settings on record: pH 7.4, 50 µM. The gist of the method: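 Photoisomer relaxation to (E) monitored in the dark by UV/vis spectroscopy at 50 μM in DMSO-d6/phosphate buffer (pH 7.4) 1:200 (v/v), 25 °C; half-life derived from this thermal back-isomerization.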

In data set [5] the target is T1, Sodium- and chloride-dependent GABA transporter 1. Put plainly: Inhibition of mouse GAT1 stably expressed in HEK293 assessed as inhibition of [3H]GABA uptake treated with compound irradiated at 375 nm for 30 mins measured after 25 mins by liquid scintillation counting. The data set is classed as cell-based.
In data set [6] the target is Sodium- and chloride-dependent GABA transporter 1 (Mus musculus) (UniProt P31648). Put plainly: Selectivity ratio of IC50 for mouse GAT1 stably expressed in HEK293 assessed as inhibition of [3H]GABA uptake after 25 mins to IC50 for mouse GAT1 stably expressed in HEK293 assessed as inhibition of [3H]GABA uptake treated with compound irradiated at 375 nm for 30 mins measured after 25 mins.

The target is the same in data set [7]. Put plainly: Inhibition of GAT1 in C57BL/6N mouse dentate gyrus granule cells assessed as induction of tonic GABAA receptor-mediated current at -70 mV holding potential non-UV irradiated compound treated at 20 uM by patch-clamp analysis.
Data set [8] has the same target. The experiment in a line: Inhibition of GAT1 in C57BL/6N mouse dentate gyrus granule cells assessed as induction of tonic GABAA receptor-mediated current at -70 mV holding potential UV irradiated compound treated at 20 uM by patch-clamp analysis.
For data set [9] the target is unchanged. Put plainly: Inhibition of GAT1 in C57BL/6N mouse dentate gyrus granule cells assessed as induction of tonic GABAA receptor-mediated current at -70 mV holding potential compound treated at 20 uM followed by neuronal tissue UV-irradiation by patch-clamp analysis.

In the case of `O=C(O)C1CCCN(CCOCCc2cccc(/N=N/c3ccccc3)c2)C1` (stereo not given), the IC50 in data set [1] was 3.16 µM; in data set [2], 4.17 µM; on GABA transporter 2 it was 339 µM; at GABA transporter 3 it was 148 µM; at GABA transporter 4, 209 µM.
For the molecule `O=C(O)C1CCCN(CCOCCc2ccc(/N=N/c3ccccc3)cc2)C1` (stereo not given), the IC50 is 1.91 µM in [1]; 4.57 µM in [2]; greater than 1000 µM at GABA transporter 2; greater than 1000 µM at GABA transporter 3; greater than 1000 µM on GABA transporter 4.
Consider `O=C(O)C1CCCN(CCOCCc2ccc(/N=N\c3ccccc3)cc2)C1` (stereo not given), for which the t1/2 in data set [3] turned out to be 57.6 h. Besides, the IC50 in data set [2] is 4.57 µM.
As for `O=C(O)[C@@H]1CCCN(CCOCCc2cccc(/N=N\c3cccc4ccccc34)c2)C1`, the t1/2 in data set [4] turned out to be 19.3 h. For the same molecule, the IC50 in data set [5] was 1.66 µM.
Take `O=C(O)C1CCCN(CCOCCc2ccccc2/N=N\c2ccccc2)C1` (stereo not given): the t1/2 in data set [3] was 115 h. The IC50 in [2] was 5.5 µM.
On to `O=C(O)C1CCCN(CCOCCc2cccc(/N=N\c3ccccc3)c2)C1` (stereo not given), for which the t1/2 in data set [3] is 140 h. For the same molecule, in data set [2], the IC50 was 4.17 µM.
`O=C(O)C1CCCN(CCOCCc2ccccc2/N=N/c2ccccc2)C1` (stereo not given): the half-maximal inhibitory concentration (IC50) in [1] was 10.7 µM; in data set [2] it was 5.5 µM; on GABA transporter 2, 234 µM; at GABA transporter 3, 145 µM; at GABA transporter 4, 562 µM.
Take `O=C(O)[C@@H]1CCCN(CCOCCc2ccc(/N=N/c3cccc4ccccc34)cc2)C1`: the IC50 is 0.269 µM in [1]; 0.794 µM in [5]; 20.4 µM at GABA transporter 2; 19.5 µM at GABA transporter 3; 22.9 µM on GABA transporter 4. For the same molecule, in data set [6], the Ratio IC50 was found to be 3.
For `O=C(O)[C@@H]1CCCN(CCOCCc2ccc(/N=N\c3cccc4ccccc34)cc2)C1`, in data set [4], the t1/2 was determined as 13.6 h. Moreover, the 50% inhibitory concentration (IC50) in [5] is 0.794 µM.
For `O=C(O)[C@@H]1CCCN(CCOCCc2cccc(/N=N/c3cccc4ccccc34)c2)C1`, the IC50 is 0.407 µM in data set [1]; 1.66 µM in data set [5]; 64.6 µM at GABA transporter 2; 25.1 µM on GABA transporter 3; 30.9 µM at GABA transporter 4. Also, in [6], the Ratio IC50 was 4. Besides, in [7], the inhibition entry was “Active”. Also, the inhibition entry in data set [8] and in data set [9] was “inactive” throughout.
